Source: PubChem BioAssay
OX1R antag-1: blocks the human orexin 1 receptor; O43613; OX1R-expressing cells, FRET antagonist read-out; inhibition, % at 6.6 µM; 1.8% of 330,000 active; AID 485270; in the data active = inhibition mostly above about 38%, no sharp cut-off; inactive = mostly below about 40%;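 also: 0% = agonist challenge alone and 100% = reference antagonist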
GalR3 antagonist: human GalR3 antagonism. 0.44% of 360,000 active. HEK293 GalR3-CNG cAMP membrane potential fluorescence; galR3 body fused to GalR1 C-terminus. inhibition, % at 3 µM;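 active = inhibition above the screen-wide average plus 3 SD, cut at about 13% in these data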;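 also: forskolin and galanin both at EC90 stimulate the cells; cAMP rise reported by CNG channel membrane potential dye signal; 0% = forskolin plus galanin with DMSO and 100% = forskolin alone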
Target sequence (O60755 1-299 limits assumed): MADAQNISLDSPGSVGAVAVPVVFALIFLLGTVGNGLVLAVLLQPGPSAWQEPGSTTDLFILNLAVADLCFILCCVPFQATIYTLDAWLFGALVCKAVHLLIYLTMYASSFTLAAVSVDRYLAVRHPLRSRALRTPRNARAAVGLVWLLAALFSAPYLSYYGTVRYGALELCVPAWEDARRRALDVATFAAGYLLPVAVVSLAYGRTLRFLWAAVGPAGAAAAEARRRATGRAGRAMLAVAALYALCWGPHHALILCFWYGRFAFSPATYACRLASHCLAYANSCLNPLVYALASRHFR
OX1R antag-2: antagonists of human orexin 1 receptor; O43613; inhibition, % at 5 µM; 0.43% of 330,000 active; CHO/OX1R cells, Fluo-8 calcium fluorescence, orexin A;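 active = inhibition above its plate's threshold, mean inhibition of all tested compounds on the plate plus 3 SD, cut at about 37% in these data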;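 also: 0% = orexin A challenge wells and 100% = SB-334867-A antagonist wells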
CHO parental Ca: counter-screen: ATP calcium response change in parental CHO cells. parental CHO-K1, ATP-induced calcium, Fluo-8 fluorescence. inhibition, % at 5.6 µM. 0.63% of 330,000 active. AID 463079;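 active = inhibition above that plate's mean sample inhibition plus 3 SD, cut at about 26% in these data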;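 also: 0% = ATP-challenged DMSO wells and 100% = DMSO wells without ATP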
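Test system: untransfected parental CHO cell line; also added: ATP stimulus; dosing: 5.6 µM, single dose; signal: calcium-sensitive Fluo-8 fluorescence; measure: percent inhibition of ATP-evoked calcium rise, normalized to controls; benchmarks: low control ATP plus DMSO, high control DMSO only; replication: one well per compound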
GPR7 antag: antagonists of human GPR7 (neuropeptides B/W receptor 1). inhibition, % at 4.4 µM. GPR7-expressing cells, fluorescence antagonist assay. P48145. 1.1% of 290,000 active. AID 1861; in the data active = inhibition above about 16%, passing the limit was not always enough;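 also: cells stimulated with the agonist NPW; 0% = agonist with vehicle and 100% = vehicle without agonist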
Target sequence (P48145 whole entry, looked up): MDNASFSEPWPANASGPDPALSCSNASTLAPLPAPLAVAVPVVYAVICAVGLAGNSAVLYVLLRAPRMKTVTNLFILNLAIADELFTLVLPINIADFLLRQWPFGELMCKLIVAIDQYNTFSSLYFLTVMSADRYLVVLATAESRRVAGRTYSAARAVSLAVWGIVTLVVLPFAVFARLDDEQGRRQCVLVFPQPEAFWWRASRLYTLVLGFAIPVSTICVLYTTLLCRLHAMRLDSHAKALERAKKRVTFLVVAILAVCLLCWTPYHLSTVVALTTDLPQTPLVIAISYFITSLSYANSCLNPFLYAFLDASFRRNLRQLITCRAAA
OX1R Fluo8 conf: OX1R (human) antagonism, confirmed; shares compounds with OX1R antag-2; CHO/OX1R cells, orexin A calcium Fluo-8 fluorescence; inhibition, % at 5 µM; 38% of 1,100 active; AID 492963; in the data active = inhibition above about 29%;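 also: 0% = agonist challenge alone and 100% = reference antagonist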
CHO Ca triplic: counter-screen: parental CHO calcium response change, triplicate. parental CHO-K1, ATP-induced calcium, Fluo-8 fluorescence. 9.3% of 1,100 active. inhibition, % at 5.6 µM. shares compounds with OX1R antag-2;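 active = inhibition above a per-plate limit, the mean inhibition of that plate's test compounds plus 3 SD, cut at about 25% in these data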;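 also: 0% = ATP challenge with DMSO and 100% = DMSO without ATP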
OX1R HTRF confirm: OX1R (human) antagonism, HTRF confirmed. inhibition, % at 6.6 µM. shares compounds with OX1R antag-1. OX1R-expressing cells, HTRF antagonist assay. 49% of 1,800 active; in the data active = inhibition above about 55%;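 also: CHO cells expressing OX1R stimulated with orexin A at about EC80; 0% = agonist challenge alone and 100% = reference antagonist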
CHO-K1 HTRF: signal in parental CHO-K1 cells, OX1R antagonist counter-screen. shares compounds with OX1R antag-1. HTRF counterscreen. inhibition, % at 6.6 µM. 48% of 1,800 active. AID 493232; in the data active = inhibition above about 17%;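 also: 0% = agonist challenge with vehicle and 100% = vehicle alone without agonist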
* hit, by the source's call; . = no result shown. The list is not random: actives were taken first. Their share in the collection is about 3.1%.

SMILES	OX1R antag-1	GalR3 antagonist	OX1R antag-2	CHO parental Ca	GPR7 antag	OX1R Fluo8 conf	CHO Ca triplic	OX1R HTRF confirm	CHO-K1 HTRF
CC(C)c1ccc(N=c2c([N+](=O)[O-])nn(-c3ccc4c(c3)OCCO4)n2O)cc1	10.8	-2.2	-23.8	-8.6	9.4	.	.	.	.
COc1ccccc1CNS(=O)(=O)c1ccc2c(c1)CC(C)N2C(=O)C1CCC1 (stereo unspecified)	59.9*	3.4	55.1*	15.0	8.5	30.4*	16.3	67.9*	-9.2
CCOC(=O)[C@H]1[C@H]2COc3ccccc3[C@@H]2N2C(=O)CN(CC3CCCO3)C(=O)[C@@]12C (stereo partly specified)	2.1	1.4	-10.9	-9.3	.	.	.	.	.
COc1ccccc1N(CC(=O)NCCSCc1cccc(C)c1)S(=O)(=O)c1ccccc1	69.6*	-1.5	31.7	2.5	-4.0	41.5*	-14.9	77.7*	-1.8
CCOc1ccc(C(=O)NCC(=O)Nc2ncccc2C)cc1OCC	20.3	-4.7	-17.7	-13.3	.	.	.	.	.
COc1ccccc1C(=O)Nc1nc2cc3c(cc2s1)OCCO3	106.1*	.	39.2	7.2	-26.6	51.4*	-5.6	94.7*	4.2
C=CCn1c2ccccc2c(=O)c2cc(C#Cc3cc(OC)cc(OC)c3)ccc21	46.8*	4.1	69.3*	-15.0	.	45.0*	-16.0	66.3*	20.0*
O=C(Cc1csc(NC(=O)Nc2ccc(Cl)cc2)n1)NCc1ccccn1	5.8	1.3	-17.4	-10.0	.	.	.	.	.
Cc1ccccc1NC(=O)C1CCCN1S(=O)(=O)c1ccccc1C(F)(F)F (stereo unspecified)	81.3*	4.0	65.9*	-15.3	.	55.1*	-7.7	94.3*	-0.7
CCOC(=O)N1CCN(C(=O)CSc2ccc(-c3ccccc3)nn2)CC1	92.2*	-2.9	25.8	-9.6	-20.0	26.9	2.9	82.4*	-2.5
Cc1cc(C(=O)CN2C(=O)NC3(CCCc4sccc43)C2=O)c(C)n1-c1ccccc1 (stereo unspecified)	85.2*	-6.3	38.3*	-10.0	-7.2	34.8*	-10.3	79.8*	-3.2
Cc1ccc(/C=N/NC(=O)c2nnn(-c3nonc3N)c2CN(C)c2ccccc2)s1	78.9*	-4.6	48.7	-13.9	-1.7	26.1	-2.2	85.8*	3.3
O=C(CSc1nc2ncccc2[nH]1)Nc1ccccc1-c1ccccc1	71.7*	-6.5	33.1	-19.0	3.0	31.1*	-4.9	72.0*	6.1
COc1cc(Cl)c(C)cc1NC(=O)c1cccc(OC)c1OC	69.6*	-8.7	21.5	-21.5	-6.7	6.5	-3.0	81.7*	13.0
O=C(CSc1ccc(-c2ccccc2)nn1)c1cccs1	101.5*	-6.1	49.8*	-7.4	-4.7	99.3*	-3.9	89.9*	-3.8
CCc1cc(C(=O)OCC(=O)N2CCC(c3ccccc3)=N2)sc1C	80.1*	-3.7	54.3*	-7.1	-34.0	78.1*	-4.3	91.6*	1.6
N#CC(=C1CCCC1)c1nc(-c2ccccc2O)cs1	93.1*	.	66.7*	-7.5	-5.6	54.1*	-4.8	94.2*	-4.1
COc1ccccc1OCC(=O)c1[nH]c(C)c(C(C)=O)c1C	82.2*	-6.3	33.3	10.5	6.9	29.5*	26.1*	24.6	27.1*
Cc1nc2cc(NC(=O)COc3ccccc3C#N)ccc2n1-c1ccccc1	122.3*	0.4	102.4*	2.8	10.2	83.0*	-3.8	92.3*	11.1
Cc1ccc(C(=O)N2CCC(Cc3ccccc3)CC2)cc1[N+](=O)[O-]	28.7	-2.5	27.6	11.2	2.9	17.3	-3.0	.	.
COC(=O)CCC(=O)OC1(C)C(=O)C=C2C=C(C3CC3)N(CC3CC3)C=C2C1=O (stereo unspecified)	36.8	-0.6	-14.4	-16.4	.	.	.	.	.
CC(C)c1ccc(C(=O)OCC(=O)Nc2cccc(S(=O)(=O)NC3=NCCC3)c2)cc1	.	-7.6	.	.	.	.	.	.	.
NS(=O)(=O)OCCCc1ccccc1	19.4	-0.5	6.7	-0.7	-1.7	.	.	.	.
CN(CC(=O)Nc1ccc(Cl)c(C(F)(F)F)c1)CC(=O)NC1CCCCC1	10.7	.	37.5	-4.7	.	-22.4	0.4	.	.
COc1ccc(N/N=C(\C#N)C(N)=O)cc1	12.4	-3.6	-6.5	-11.8	-4.2	.	.	.	.
SMILES	OX1R antag-1	GalR3 antagonist	OX1R antag-2	CHO parental Ca	GPR7 antag	OX1R Fluo8 conf	CHO Ca triplic	OX1R HTRF confirm	CHO-K1 HTRF
CCOC(=O)N1CCc2cc(OC)c(OC)c3c2c1cc1cc(OC)c(OC)cc13	.	-5.4	.	.	.	.	.	.	.
COc1ccc(OCC(=O)Nc2cccc3cccnc23)cc1	87.0*	-2.1	27.9	-24.4	-7.0	4.4	-4.5	33.0	4.1
CC(C)C(C)NC(=O)COn1nnc2ccc(S(=O)(=O)N3CCOCC3)cc21 (stereo unspecified)	6.0	-5.1	-11.0	-5.3	.	.	.	.	.
Cc1ccc(S(=O)(=O)NCC(=O)OCC(=O)N(C)C2CCS(=O)(=O)C2)cc1 (stereo unspecified)	-0.9	-6.2	-9.5	-8.8	.	.	.	.	.
O=C1NC(c2ccccc2)C(C(=O)c2cccs2)C(O)(C(F)(F)F)N1 (stereo unspecified)	13.7	-3.1	-2.0	-6.4	-11.7	.	.	.	.
CNC(=S)NC(CC(=O)OC)c1ccc2c(c1)OCO2 (stereo unspecified)	15.4	-2.6	2.8	-9.3	-9.9	.	.	.	.
CCN(c1ccc(OC)cc1)S(=O)(=O)c1cc(-c2cc(C)no2)ccc1C(C)C	31.2	-4.2	29.4	5.0	-7.1	-25.1	-10.6	.	.
CCCNC(=O)c1cc(C2CCCCN2C(=O)c2ccc3ccccc3c2)on1 (stereo unspecified)	.	-6.1	.	.	.	.	.	.	.
Cc1ccc(-c2nc3ccccc3[nH]2)cc1NC(=O)c1sc2cc(Cl)ccc2c1Cl	77.0*	-2.1	44.3*	-13.8	12.0	47.1*	-11.5	65.6*	11.1
CCOC(=O)[C@@H]1[C@H]2COc3cc(OC)ccc3[C@@H]2N2C(=O)N(c3cccc(Cl)c3)C(=O)[C@@]12C	10.5	.	-17.0	-3.1	0.7	.	.	.	.
Cc1ccc([C@@H]2CC=C(C(=O)O)[C@H](c3cccc(F)c3)N2S(=O)(=O)c2ccccc2C)cc1	71.1*	-6.4	50.4*	-14.1	.	25.9	-3.3	85.6*	3.5
O=S(=O)(c1ccc(F)cc1)N1CCCC1	14.2	-2.4	-13.1	3.8	-3.3	.	.	.	.
CCc1ccc(N2C(=O)C3CCCN3C2=S)cc1 (stereo unspecified)	9.5	-3.5	-6.8	-3.5	-2.0	.	.	.	.
COc1cccc(-c2nc(CS(=O)(=O)CC(=O)Nc3cc(OC)ccc3OC)c(C)o2)c1	78.4*	-5.3	32.8	-16.9	0.1	22.9	-8.7	84.9*	5.8
